Experiments:
[1] = target: T1, Vascular endothelial growth factor receptor 2 (Homo sapiens, UniProt P35968); test: Inhibition of vascular endothelial growth factor receptor 2
Outline: (§1)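 Radiometric kinase assay. Conditions varied slightly per kinase. Stopped with PBS/100 mM EDTA, read by scintillation counting. IC50 by linear regression of % inhibition, mean of at least two determinations.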

[2] = Inhibition of cyclin-dependent kinase 1 activity; outline: as §1
[3] = target: T1, Vascular endothelial growth factor receptor 2; test: Inhibitory concentration (experimental) against vascular endothelial growth factor receptor 2; outline: as §1
[4] = target: Glycogen synthase kinase-3 (Homo sapiens, UniProt P49840+P49841); test: Inhibition of glycogen synthase kinase-3; format: protein assay; outline: as §1
[5] = system: A-375; test: Concentration required to inhibit proliferation of A375 human amelanotic melanoma cell growth
[6] = Inhibition of protein kinase C gamma; outline: as §1
[7] = system: HASMC; test: Concentration required to inhibit proliferation of HASMC; conditions: Homo sapiens
[8] = system: HUVEC; test: Concentration required to inhibit proliferation of HUVEC; conditions: Homo sapiens
[9] = Inhibition of protein kinase A; outline: as §1
[10] = system: MRC5; test: Concentration required to inhibit proliferation of human MRC5 fibroblast cell growth
[11] = system: HCT-116; test: Concentration required to inhibit proliferation of human HCT116 colon cancer cell growth
[12] = system: HUVEC; test: Concentration inhibiting VEGF stimulated (2 ng/well) HUVE cell proliferation; conditions: Homo sapiens
[13] = target: Casein kinase I; test: Inhibition of casein kinase 1; format: protein assay
[14] = system: HeLa; test: Concentration required to inhibit proliferation of HeLa cell growth; conditions: Homo sapiens
[15] = target: CaM kinase II (Homo sapiens, UniProt Q13557+Q13555+Q13554+Q9UQM7); test: Inhibition of calcium/calmodulin-dependent protein kinase type II; format: protein assay
[16] = target: Casein kinase II (Homo sapiens, UniProt P19784+P67870+P68400); test: Inhibition of casein kinase 2; format: protein-complex assay; outline: as §1
[17] = target: Insulin receptor (Homo sapiens, UniProt P06213); test: Inhibition of insulin Receptor kinase; outline: as §1
[18] = target: Mitogen-activated protein kinase 1 (Homo sapiens, UniProt P28482); test: Inhibition of mitogen-activated protein kinase; outline: as §1
[19] = Inhibition of platelet-derived growth factor receptor; outline: as §1
[20] = target: Cyclin-dependent kinase 4/cyclin D1 (Homo sapiens, UniProt P11802); test: Inhibition of cyclin dependent kinase 4-cyclinD1; format: protein-complex assay; outline: as §1
[21] = system: A-375; test: The antitumor activity shown by the compound against A375 human melanoma xenografts growing in nude mice (10 mg/kg, i.p.) in terms of mean day of survival; format: functional, Mus musculus
Outline: (§2)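 Female nude mice carried subcutaneous flank implants of 1 mm3 A375 fragments and were pair-matched on day 1 at tumors of 62-126 mg. Dosing was i.p. once daily for 30 days, in 1.5% Pluronic F108 vehicle; the study ended at day 60. Tumor weight was taken as (w2l)/2. Mice were euthanized at 2.0 g, and MDS was derived from calculated time to endpoint.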

[22] = target: Protein kinase C beta type (Homo sapiens, UniProt P05771); test: Inhibition of protein kinase C beta activity; outline: as §1
[23] = system: A-375; test: The antitumor activity shown by the compound against A375 human melanoma xenografts growing in nude mice (75 mg/kg, i.p.) in terms of mean day of survival; format: functional, Mus musculus; outline: as §2

Mitogen-activated protein kinase 1, sequence (P28482 whole entry): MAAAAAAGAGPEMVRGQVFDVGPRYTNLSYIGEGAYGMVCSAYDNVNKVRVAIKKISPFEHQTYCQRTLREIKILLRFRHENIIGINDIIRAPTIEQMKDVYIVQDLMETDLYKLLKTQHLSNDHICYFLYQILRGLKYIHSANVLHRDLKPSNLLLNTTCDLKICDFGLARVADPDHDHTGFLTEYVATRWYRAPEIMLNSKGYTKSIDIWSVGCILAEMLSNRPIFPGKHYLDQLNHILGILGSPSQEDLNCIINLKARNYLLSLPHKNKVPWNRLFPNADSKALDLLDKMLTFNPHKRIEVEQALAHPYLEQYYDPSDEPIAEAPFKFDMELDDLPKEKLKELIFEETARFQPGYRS
T1 sequence (P35968 whole entry): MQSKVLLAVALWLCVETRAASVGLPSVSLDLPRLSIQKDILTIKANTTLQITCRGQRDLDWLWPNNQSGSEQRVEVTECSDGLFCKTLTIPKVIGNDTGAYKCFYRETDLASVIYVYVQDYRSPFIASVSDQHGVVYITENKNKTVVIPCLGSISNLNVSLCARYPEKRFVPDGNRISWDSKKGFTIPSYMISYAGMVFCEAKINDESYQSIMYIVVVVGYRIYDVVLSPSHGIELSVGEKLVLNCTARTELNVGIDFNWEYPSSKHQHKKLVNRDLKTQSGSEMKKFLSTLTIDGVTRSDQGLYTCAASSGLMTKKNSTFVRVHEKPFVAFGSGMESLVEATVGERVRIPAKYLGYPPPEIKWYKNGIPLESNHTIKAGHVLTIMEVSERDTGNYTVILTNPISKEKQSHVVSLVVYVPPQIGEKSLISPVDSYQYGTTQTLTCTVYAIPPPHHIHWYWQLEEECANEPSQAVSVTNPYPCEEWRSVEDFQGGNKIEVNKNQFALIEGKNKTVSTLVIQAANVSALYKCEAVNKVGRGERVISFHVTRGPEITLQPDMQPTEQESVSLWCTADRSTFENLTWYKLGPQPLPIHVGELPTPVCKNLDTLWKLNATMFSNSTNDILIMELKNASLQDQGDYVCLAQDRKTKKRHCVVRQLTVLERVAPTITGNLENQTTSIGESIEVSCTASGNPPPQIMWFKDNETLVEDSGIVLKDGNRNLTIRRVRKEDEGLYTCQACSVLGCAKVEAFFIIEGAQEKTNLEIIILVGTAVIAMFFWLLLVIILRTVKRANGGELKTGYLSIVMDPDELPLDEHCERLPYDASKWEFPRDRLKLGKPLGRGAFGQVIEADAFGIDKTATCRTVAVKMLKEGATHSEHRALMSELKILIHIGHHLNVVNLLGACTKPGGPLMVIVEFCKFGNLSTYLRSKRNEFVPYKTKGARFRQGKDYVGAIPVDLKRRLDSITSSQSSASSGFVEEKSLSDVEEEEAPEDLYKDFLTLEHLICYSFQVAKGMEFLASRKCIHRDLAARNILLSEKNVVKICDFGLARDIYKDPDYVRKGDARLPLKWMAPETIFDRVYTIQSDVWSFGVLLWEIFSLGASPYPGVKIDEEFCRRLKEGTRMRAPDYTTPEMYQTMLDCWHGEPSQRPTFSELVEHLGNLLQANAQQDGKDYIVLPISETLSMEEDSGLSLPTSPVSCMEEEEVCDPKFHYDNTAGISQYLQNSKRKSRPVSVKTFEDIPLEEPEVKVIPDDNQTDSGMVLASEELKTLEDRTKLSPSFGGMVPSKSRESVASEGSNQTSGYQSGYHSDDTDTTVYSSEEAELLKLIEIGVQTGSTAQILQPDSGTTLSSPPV
Insulin receptor, sequence (P06213 28-758 limits assumed): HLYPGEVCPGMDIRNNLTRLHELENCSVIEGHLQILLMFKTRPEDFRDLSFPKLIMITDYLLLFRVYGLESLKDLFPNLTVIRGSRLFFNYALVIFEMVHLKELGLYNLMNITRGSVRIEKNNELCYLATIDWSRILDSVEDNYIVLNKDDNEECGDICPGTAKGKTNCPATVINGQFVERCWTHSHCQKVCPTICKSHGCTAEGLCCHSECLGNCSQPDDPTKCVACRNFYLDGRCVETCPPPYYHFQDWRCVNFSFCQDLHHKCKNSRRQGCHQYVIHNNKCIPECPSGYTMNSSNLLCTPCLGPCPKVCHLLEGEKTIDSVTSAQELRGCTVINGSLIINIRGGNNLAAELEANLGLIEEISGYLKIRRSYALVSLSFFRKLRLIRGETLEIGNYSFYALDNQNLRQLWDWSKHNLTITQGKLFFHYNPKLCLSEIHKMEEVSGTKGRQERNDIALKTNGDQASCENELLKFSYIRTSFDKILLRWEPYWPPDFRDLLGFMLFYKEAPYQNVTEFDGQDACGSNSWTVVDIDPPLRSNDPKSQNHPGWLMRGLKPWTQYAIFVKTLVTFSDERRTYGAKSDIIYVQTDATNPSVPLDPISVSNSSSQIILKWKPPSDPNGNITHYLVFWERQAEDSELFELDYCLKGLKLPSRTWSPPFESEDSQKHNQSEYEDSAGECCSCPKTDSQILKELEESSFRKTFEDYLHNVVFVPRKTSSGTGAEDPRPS
Insulin receptor, sequence (P06213 763-1382 limits assumed): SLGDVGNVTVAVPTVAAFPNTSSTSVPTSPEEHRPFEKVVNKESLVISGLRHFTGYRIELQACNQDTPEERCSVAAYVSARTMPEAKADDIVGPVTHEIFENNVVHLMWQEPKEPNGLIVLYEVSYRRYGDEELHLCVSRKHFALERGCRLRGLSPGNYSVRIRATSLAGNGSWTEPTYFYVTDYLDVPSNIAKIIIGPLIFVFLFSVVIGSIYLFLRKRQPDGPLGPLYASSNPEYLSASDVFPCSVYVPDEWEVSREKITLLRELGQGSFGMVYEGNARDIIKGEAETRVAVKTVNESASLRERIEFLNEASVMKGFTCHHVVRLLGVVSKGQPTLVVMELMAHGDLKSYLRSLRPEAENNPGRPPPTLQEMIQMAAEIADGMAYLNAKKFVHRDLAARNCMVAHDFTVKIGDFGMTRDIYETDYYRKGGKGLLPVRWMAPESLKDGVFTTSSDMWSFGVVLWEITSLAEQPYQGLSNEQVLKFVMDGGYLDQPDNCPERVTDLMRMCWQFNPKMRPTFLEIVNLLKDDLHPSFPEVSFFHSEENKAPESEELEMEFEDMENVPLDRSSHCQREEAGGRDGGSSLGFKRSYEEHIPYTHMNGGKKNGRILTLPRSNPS
Casein kinase II, sequence (P67870 whole entry): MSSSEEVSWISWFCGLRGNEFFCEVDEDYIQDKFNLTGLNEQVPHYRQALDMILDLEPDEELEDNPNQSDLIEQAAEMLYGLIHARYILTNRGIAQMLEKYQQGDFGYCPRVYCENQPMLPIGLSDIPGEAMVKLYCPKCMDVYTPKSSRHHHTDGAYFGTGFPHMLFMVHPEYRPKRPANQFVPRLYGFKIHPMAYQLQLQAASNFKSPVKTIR
Casein kinase II, sequence (P68400 whole entry): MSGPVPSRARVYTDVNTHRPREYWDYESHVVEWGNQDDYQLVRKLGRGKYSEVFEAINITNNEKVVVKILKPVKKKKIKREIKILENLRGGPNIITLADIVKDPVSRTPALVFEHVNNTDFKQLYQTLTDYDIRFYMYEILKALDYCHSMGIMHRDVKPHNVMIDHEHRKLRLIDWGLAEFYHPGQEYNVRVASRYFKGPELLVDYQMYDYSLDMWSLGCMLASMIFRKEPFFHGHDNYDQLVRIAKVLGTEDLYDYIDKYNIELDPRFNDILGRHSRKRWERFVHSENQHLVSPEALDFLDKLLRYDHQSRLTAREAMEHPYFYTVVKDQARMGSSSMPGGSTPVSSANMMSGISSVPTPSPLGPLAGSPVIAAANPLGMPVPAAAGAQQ
Casein kinase II, sequence (P19784 whole entry): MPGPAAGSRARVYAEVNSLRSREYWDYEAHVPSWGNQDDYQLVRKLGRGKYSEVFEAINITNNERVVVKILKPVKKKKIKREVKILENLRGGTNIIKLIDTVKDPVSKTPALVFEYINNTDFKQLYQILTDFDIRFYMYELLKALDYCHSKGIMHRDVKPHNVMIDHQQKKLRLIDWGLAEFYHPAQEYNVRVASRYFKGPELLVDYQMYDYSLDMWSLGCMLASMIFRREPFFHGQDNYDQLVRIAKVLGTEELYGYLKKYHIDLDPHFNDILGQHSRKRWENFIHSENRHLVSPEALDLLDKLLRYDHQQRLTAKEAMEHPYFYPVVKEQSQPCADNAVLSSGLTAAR
Protein kinase C beta type, sequence (P05771 whole entry): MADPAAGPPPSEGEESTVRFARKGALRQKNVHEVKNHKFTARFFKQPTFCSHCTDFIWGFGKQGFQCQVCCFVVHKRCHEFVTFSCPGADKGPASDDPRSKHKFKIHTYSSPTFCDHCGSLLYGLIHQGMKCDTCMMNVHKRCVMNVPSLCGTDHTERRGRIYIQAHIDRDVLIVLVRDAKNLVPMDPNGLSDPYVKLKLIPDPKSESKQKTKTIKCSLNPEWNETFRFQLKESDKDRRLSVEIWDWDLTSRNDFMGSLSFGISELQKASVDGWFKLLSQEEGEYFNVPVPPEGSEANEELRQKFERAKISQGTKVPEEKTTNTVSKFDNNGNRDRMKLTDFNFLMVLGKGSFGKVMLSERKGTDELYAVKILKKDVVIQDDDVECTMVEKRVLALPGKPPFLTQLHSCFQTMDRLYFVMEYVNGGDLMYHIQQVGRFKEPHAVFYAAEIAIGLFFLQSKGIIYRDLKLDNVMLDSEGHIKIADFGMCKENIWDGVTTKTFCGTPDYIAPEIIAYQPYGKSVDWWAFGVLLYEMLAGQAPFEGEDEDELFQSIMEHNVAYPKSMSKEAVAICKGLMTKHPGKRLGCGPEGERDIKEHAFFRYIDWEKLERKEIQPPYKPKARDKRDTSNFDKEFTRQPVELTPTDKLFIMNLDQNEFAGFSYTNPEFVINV

Row | SMILES | IC50 [1] | IC50 [2] | IC50 [3] | also measured
1 | OCCCNc1cncc(-c2cncc(Nc3cccc(Cl)c3)n2)c1 | – | > 10 µM | – | IC50 ([4]; read-out: IC50): 0.478 µM; IC50 [5]: > 10 µM; IC50 [6]: > 10 µM; IC50 [7]: 3.87 µM; IC50 [8]: 1.68 µM; IC50 [9]: > 10 µM; IC50 [10]: 6.6 µM; IC50 [11]: > 10 µM; IC50 [12]: 0.164 µM; IC50 [13]: > 10 µM; IC50 [14]: > 10 µM
2 | Clc1ccc(Nc2cncc(-c3cncc(NCCCc4ccncc4)c3)n2)cc1 | 1 µM | > 10 µM | 1 µM | –
3 | O=C(COCc1ccccc1)Nc1cncc(-c2cncc(Nc3cccc(Cl)c3)n2)c1 | > 10 µM | > 10 µM | – | –
4 | O=C(CCCNc1cncc(-c2cncc(Nc3cccc(Cl)c3)n2)c1)N1CCCCC1 | 0.61 µM | > 10 µM | 0.617 µM | –
5 | OCCCNc1cncc(-c2cncc(NCc3ccccc3)n2)c1 | 1.05 µM | > 10 µM | 1.05 µM | –
6 | OCCCNc1cncc(-c2cncc(Nc3ccccc3Cl)n2)c1 | 1.01 µM | > 10 µM | 1 µM | –
7 | Nc1cncc(-c2cncc(Nc3cccc(Cl)c3)n2)c1 | 1.16 µM | > 10 µM | 1.15 µM | –
8 | Nc1ncc(NCCCO)cc1-c1cncc(Nc2cccc(Cl)c2)n1 | 1.36 µM | > 10 µM | 1.35 µM | –
9 | OCCCNc1cncc(-c2cncc(Oc3cccc(Cl)c3)n2)c1 | > 10 µM | > 10 µM | – | –
10 | Clc1cccc(Nc2cncc(-c3cncc(NCCOc4ccccc4)c3)n2)c1 | > 10 µM | > 10 µM | – | –
11 | O=C(O)CCCNc1cncc(-c2cncc(Nc3cccc(Cl)c3)n2)c1 | 0.568 µM | 5.22 µM | 0.575 µM | –
12 | COc1cccc(Nc2cncc(-c3cncc(NCCCO)c3)n2)c1 | 0.74 µM | > 10 µM | 0.741 µM | –
13 | OCCCNc1cnc(Cl)c(-c2cncc(Nc3cccc(Cl)c3)n2)c1 | > 10 µM | > 10 µM | – | –
14 | CN(C)CCNC(=O)c1cncc(-c2cncc(Nc3cccc(Cl)c3)n2)c1 | 4.3 µM | 3.69 µM | 4.27 µM | –
15 | Clc1cccc(Nc2cncc(-c3cncc(NCCCc4ccccc4)c3)n2)c1 | 2.28 µM | > 10 µM | 2.29 µM | –
16 | O=C(NCCCO)c1cncc(-c2cncc(Nc3cccc(Cl)c3)n2)c1 | 2.38 µM | > 10 µM | 2.4 µM | –
17 | COCCC(=O)Nc1cncc(-c2cncc(Nc3cccc(Cl)c3)n2)c1 | 0.593 µM | > 10 µM | 0.589 µM | –
18 | O=C(COc1ccccc1)Nc1cncc(-c2cncc(Nc3cccc(Cl)c3)n2)c1 | > 10 µM | > 10 µM | – | –
19 | CN(C)CCNc1cncc(-c2cncc(Nc3cccc(Cl)c3)n2)c1 | 0.105 µM | > 10 µM | 0.105 µM | IC50 [4]: > 10 µM; IC50 [15]: > 10 µM; IC50 [5]: 3.72 µM; IC50 [6]: 3.96 µM; IC50 [7]: 2.77 µM; IC50 [20]: > 10 µM; IC50 [16]: > 10 µM; IC50 [17]: > 10 µM; IC50 [8]: 0.877 µM; IC50 [9]: > 10 µM; IC50 [10]: 2.91 µM; IC50 [18]: > 10 µM; IC50 [19]: > 10 µM; IC50 [11]: 8.58 µM; IC50 [12]: 0.059 µM; MDS [21]: 22.4; IC50 [13]: > 10 µM; IC50 [22]: > 10 µM; IC50 [14]: > 10 µM; MDS [23]: 28.9
20 | CN(C)c1ccc(C(=O)Nc2cncc(-c3cncc(Nc4cccc(Cl)c4)n3)c2)cc1 | > 10 µM | > 10 µM | – | –
21 | OCCCCNc1cncc(-c2cncc(Nc3cccc(Cl)c3)n2)c1 | 0.063 µM | > 10 µM | 0.0631 µM | IC50 [4]: 4.02 µM; IC50 [15]: > 10 µM; IC50 [5]: 6.08 µM; IC50 [6]: > 10 µM; IC50 [7]: 3.23 µM; IC50 [16]: > 10 µM; IC50 [17]: > 10 µM; IC50 [8]: 1.17 µM; IC50 [9]: > 10 µM; IC50 [10]: 3.61 µM; IC50 [18]: > 10 µM; IC50 [11]: > 10 µM; IC50 [12]: 0.063 µM; MDS [21]: 24; IC50 [22]: > 10 µM; IC50 [14]: 5.56 µM; MDS [23]: 29.2

Further molecules by falling IC50 [1], results first:

Row | IC50 [1] | IC50 [2] | IC50 [3] | SMILES | also measured
22 | 0.399 µM | 5.38 µM | 0.398 µM | Clc1cccc(Nc2cncc(-c3cncc(NCCCN4CCCCC4)c3)n2)c1 | –
23 | 0.391 µM | > 10 µM | 0.389 µM | Clc1cccc(Nc2cncc(-c3cncc(NCC4CCOCC4)c3)n2)c1 | –
24 | 0.346 µM | > 10 µM | 0.347 µM | O=C(CO)Nc1cncc(-c2cncc(Nc3cccc(Cl)c3)n2)c1 | –
25 | 0.303 µM | > 10 µM | 0.302 µM | COCC(=O)Nc1cncc(-c2cncc(Nc3cccc(Cl)c3)n2)c1 | –
26 | 0.275 µM | > 10 µM | 0.275 µM | OCCNc1cncc(-c2cncc(Nc3cccc(Cl)c3)n2)c1 | –
27 | 0.266 µM | 10 µM | 0.263 µM | Clc1cccc(Nc2cncc(-c3cncc(NCCCCc4ccncc4)c3)n2)c1 | –
28 | 0.251 µM | > 10 µM | 0.251 µM | OCCCNc1cnc(F)c(-c2cncc(Nc3cccc(Cl)c3)n2)c1 | –
29 | 0.236 µM | 5.62 µM | 0.234 µM | Clc1cccc(Nc2cncc(-c3cncc(NCCCN4CCNCC4)c3)n2)c1 | –
30 | 0.189 µM | > 10 µM | 0.191 µM | Clc1ccc(Nc2cncc(-c3cncc(NCCCc4ccncc4)c3)n2)cc1Cl | –
31 | 0.18 µM | > 10 µM | 0.182 µM | Clc1cccc(Nc2cncc(-c3cncc(NCCCN4CCOCC4)c3)n2)c1 | –
32 | 0.168 µM | > 10 µM | 0.17 µM | OCCCNc1cncc(-c2cncc(Nc3cccc(F)c3)n2)c1 | –
33 | 0.135 µM | > 10 µM | 0.135 µM | CN(C)CCCNc1cncc(-c2cncc(Nc3cccc(Cl)c3)n2)c1 | –
34 | 0.123 µM | > 10 µM | 0.123 µM | CN1CCN(CCCNc2cncc(-c3cncc(Nc4cccc(Cl)c4)n3)c2)CC1 | –
35 | 0.094 µM | > 10 µM | 0.0933 µM | Clc1cccc(Nc2cncc(-c3cncc(NCCCn4cccn4)c3)n2)c1 | IC50 [4]: 0.606 µM; IC50 [15]: > 10 µM; IC50 [5]: 2.84 µM; IC50 [7]: 3 µM; IC50 [16]: 8.1 µM; IC50 [17]: > 10 µM; IC50 [8]: 1.39 µM; IC50 [9]: > 10 µM; IC50 [10]: 3.61 µM; IC50 [18]: > 10 µM; IC50 [11]: 5.24 µM; IC50 [12]: 0.12 µM; IC50 [13]: 5.6 µM; IC50 [14]: 3.5 µM
36 | 0.076 µM | > 10 µM | 0.0759 µM | Clc1cccc(Nc2cncc(-c3cncc(NCCCc4ccncc4)c3)n2)c1 | –
37 | 0.076 µM | – | 0.0759 µM | Clc1cccc(Nc2cncc(-c3cncc(NCCCc4cccnc4)c3)n2)c1 | IC50 [4]: 0.318 µM; IC50 [5]: 2.96 µM; IC50 [7]: 6.15 µM; IC50 [16]: > 10 µM; IC50 [17]: > 10 µM; IC50 [8]: 1.67 µM; IC50 [9]: > 10 µM; IC50 [10]: 3.38 µM; IC50 [18]: > 10 µM; IC50 [19]: 0.876 µM; IC50 [11]: 5.05 µM; IC50 [12]: 0.086 µM; IC50 [13]: > 10 µM; IC50 [14]: 3.06 µM
38 | 0.067 µM | > 10 µM | 0.0676 µM | Clc1cccc(Nc2cncc(-c3cncc(NCCCn4cncn4)c3)n2)c1 | IC50 [4]: 0.196 µM; IC50 [5]: 5.16 µM; IC50 [7]: 2.98 µM; IC50 [16]: 7.2 µM; IC50 [17]: > 10 µM; IC50 [8]: 1.07 µM; IC50 [9]: > 10 µM; IC50 [10]: 6.72 µM; IC50 [18]: > 10 µM; IC50 [11]: > 10 µM; IC50 [12]: 0.057 µM; IC50 [13]: 6.5 µM; IC50 [14]: 6.06 µM
